# Screening data: PubChem BioAssay, several laboratories
# Hits are enriched below; roughly 2.3% of the tested compounds scored in any of these assays.
# SR-BI uptake up: activators of SR-BI mediated DiI-HDL uptake, primary screen, ldlA[mSR-BI] CHO cells, DiI fluorescence | 3 h; 100 = double the neutral-control signal | activation, % at 12.5 µM | 320,000 compounds, 0.096% hits | AID 504775, 2011;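 active means mean replicate activation of at least 60% and every replicate at or above 60%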;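 further: 0% = median plate neutral-control signal and 100% = twice that signal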
#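 Test system: SR-BI-overexpressing, LDLR-lacking CHO cells; Medium: Ham's F12 with 0.5% BSA, HEPES 25 mM, pH 7.4; Schedule: 3 h, 37 °C; Technique: bottom-read fluorescence, 550/595 nm.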
# CAL PDZ FP-1: CAL PDZ peptide-binding inhibitors, primary screen, biochemical, fluorescence polarization, Cer-tagged CAL PDZ, HTS; Golgi-associated PDZ and coiled-coil motif-containing protein (Homo sapiens), Q9HD26; purified CAL PDZ, TMR-peptide fluorescence polarization, 1 h; AID 504414, 2011; inhibition, % at 20 µM; 330,000 compounds, 0.02% hits;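 active means highest replicate inhibition of at least 40%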;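 further: plate controls were DMSO neutral control wells for no effect and unlabeled competitor peptide control wells for full effect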
#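 Assay system – tagged CAL PDZ protein CerCALP, purified · Timing – 1 h at RT · Compound – single point, 20 µM · Measured by – fluorescence polarization from S- and P-plane intensities, G-factor corrected · Evaluation – inhibition from polarization loss · Probe or stimulus – TMR reporter peptide T*-PRC34 · Buffer or medium – pH 7.4 phosphate-saline buffer, reducing agent, detergent, IgG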
# SR-BI HDL uptake: inhibitors of SR-BI mediated HDL lipid uptake, primary screen, ldlA[mSR-BI] cells, fluorescence, single point | AID 488896, 2010 | inhibition, % at 12.5 µM | Scavenger receptor class B member 1 (Mus musculus), Q61009 | 320,000 compounds, 0.96% hits | ldlA[mSR-BI] CHO cells, DiI-HDL uptake fluorescence, 3 h;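 active means mean replicate inhibition of at least 70% and a set share of replicates each scoring 70 or more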;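 further: 0% = median of neutral control wells and 100% = median of positive control wells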
# ATG4B inh: ATG4B protease inhibitors, primary screen, biochemical, fluorescence, uHTS | Cysteine protease ATG4B (Homo sapiens), Q9Y4P1 | ATG4B cleavage of LC3-PLA2, NBD-HPC fluorescence, 1 h | inhibition, % at 8.33 µM | 340,000 compounds, 0.51% hits; in the data active means inhibition above about 40%
# Target sequence (Q9Y4P1 whole entry, looked up): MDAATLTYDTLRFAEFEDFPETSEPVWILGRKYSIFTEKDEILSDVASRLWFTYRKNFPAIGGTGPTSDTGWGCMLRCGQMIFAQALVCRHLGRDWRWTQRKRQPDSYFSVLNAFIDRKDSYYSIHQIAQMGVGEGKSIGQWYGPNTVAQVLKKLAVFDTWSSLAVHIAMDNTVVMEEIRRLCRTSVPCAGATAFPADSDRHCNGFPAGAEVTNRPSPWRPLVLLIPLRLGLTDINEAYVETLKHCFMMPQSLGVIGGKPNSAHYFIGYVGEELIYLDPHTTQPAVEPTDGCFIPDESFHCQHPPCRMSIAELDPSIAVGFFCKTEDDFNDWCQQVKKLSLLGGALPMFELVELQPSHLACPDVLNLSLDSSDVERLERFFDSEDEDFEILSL
# CAL PDZ FP-2: untagged CAL PDZ binding inhibitors, primary screen, biochemical, fluorescence polarization, HTS; Golgi-associated PDZ and coiled-coil motif-containing protein (Homo sapiens), Q9HD26; purified CAL PDZ, TMR-peptide fluorescence polarization, 1 h; inhibition, % at 24.9 µM; 300,000 compounds, 0.92% hits; AID 602252, 2012;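 active means mean inhibition of at least 30% with at least half of replicates also reaching 30%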;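 further: 0% = DMSO neutral control and 100% = excess unlabeled competitor peptide PRC23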
# ATG4B confirm: ATG4B protease inhibitors, retest, confirmation, biochemical, fluorescence, single concentration. shares compounds with ATG4B inh. AID 504757, 2011. 320 compounds, 92% hits. inhibition, % at 8.33 µM. ATG4B protease fluorescent substrate cleavage assay; in the data active means inhibition above about 39%
# PLA2 counter: PLA2 enzyme inhibition, counter-screen for ATG4B inhibitor project, biochemical, single concentration, uHTS hits; inhibition, % at 8.33 µM; purified PLA2, NBD-C6-HPC fluorescence, 45 min; 1,600 compounds, 66% hits; shares compounds with ATG4B inh; in the data active means inhibition above about 50%
# Target sequence (P04054 whole entry, looked up): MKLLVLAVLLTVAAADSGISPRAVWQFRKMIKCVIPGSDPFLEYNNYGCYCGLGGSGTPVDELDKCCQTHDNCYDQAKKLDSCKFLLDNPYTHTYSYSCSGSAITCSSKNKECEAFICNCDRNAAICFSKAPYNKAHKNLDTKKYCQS
# Active calls of the source: *; . = no result given.
SMILES,SR-BI uptake up,CAL PDZ FP-1,SR-BI HDL uptake,ATG4B inh,CAL PDZ FP-2,PLA2 counter,others
CN(Cc1ccccc1)C(=O)c1cccc(NC(=O)Cc2ccc(NC(=O)C3CCCN(C(=O)C4CCCC4)C3)cc2)c1 (configuration not stated),-8,-2,8,-6,-5,.,
COc1ccc2c(c1OC)C(=O)OC2Nc1nc(-c2ccc(-c3ccccc3)cc2)cs1 (configuration not stated),-16,-3,16,64*,.,47,ATG4B confirm=39*
Cc1cc(C)c(OCC(=O)Nc2cccc(NC(=O)c3ccco3)c2)c(Br)c1,-39,-4,39,60*,-2,63*,
Cc1cc(-c2nnc(CCC(=O)NC(Cc3ccccc3)c3ccccc3)o2)no1 (configuration not stated),2,-2,-2,4,-2,.,
FC(F)(F)Sc1ccc(NC(=S)NCc2ccccc2)cc1,0,1,0,73*,-4,82*,
COc1cc(C(=O)O/N=C2/C=C(C)C(=O)C=C2C)cc(OC)c1OC,-12,-3,12,2,-2,.,
Cc1ccc(C(=O)NCCc2c[nH]c3ccccc23)s1,.,-4,.,1,-1,.,
Cc1ccc(C(=O)Nc2ncc(Cc3ccccc3)s2)o1,2,-1,-2,43*,-14,64*,
Cc1ccc(CS(=O)Cc2ccc(C(=O)NCc3ccccc3Cl)o2)cc1 (configuration not stated),-14,0,14,42*,.,38,
CC/C(=N\Nc1ccccc1[N+](=O)[O-])c1ccc(O)cc1,1,0,-1,27,-5,.,
O=C(CCNC(=O)c1ccc(Br)cc1)NNC(=O)C1COc2ccccc2O1 (configuration not stated),1,1,-1,-8,-1,.,
COc1ccc(S(=O)(=O)N2CCC(C(=O)N3CCc4ccccc4C3)CC2)cc1C,-5,-2,5,56*,-5,50*,
CN(c1ccccc1)c1nc(N)c([N+](=O)[O-])c(Nc2ccccc2)n1,-23,-1,23,3,-3,.,
COc1c(Cl)cc(Cl)cc1CNc1ccc(S(N)(=O)=O)cc1,-20,-1,20,82*,-4,85*,
N#CC1=C(N)OC2=C(C(=O)CC(c3ccco3)C2)C1c1ccc(OCc2c(F)cccc2Cl)cc1 (configuration not stated),-13,-1,13,87*,-3,89*,
CN(C)S(=O)(=O)c1ccc(Cl)c(NC(=O)CN2CCN(Cc3ccc4c(c3)OCO4)CC2)c1,.,-1,.,-5,-1,.,
O=C(NCc1cccc(Cl)c1)c1ccc(CS(=O)Cc2ccccc2Cl)o1 (configuration not stated),0,-1,0,69*,-3,69*,
CC(C)COC(=O)c1ccc(N2C(=O)c3ccccc3C2=O)cc1,11,-1,-11,45*,-2,17,ATG4B confirm=67*
O=C(CSc1nc2sccc2c(=O)[nH]1)N1CCN(c2ccccc2)CC1,33,0,-33,-5,-1,.,
O=C(COC(=O)c1ncc(Cl)c(Cl)c1Cl)c1ccc(Cl)s1,-3,-1,3,40,-2,22,
COc1ccc(C(=O)N2CCCC(Nc3ccc(C(C)C)cc3)C2)c(OC)n1 (configuration not stated),-1,0,1,76*,-2,78*,
Cn1cccc1-c1cc(C(=O)N/N=C/c2cc(Br)ccc2O)[nH]n1,-105,0,105*,49*,-4,56*,
CC(C)c1ccc(NC2CCCN(C(=O)c3cc(C(C)C)[nH]n3)C2)cc1 (configuration not stated),6,-1,-6,43*,-2,46,ATG4B confirm=74*
Cc1ccc(-c2csc3nc(SCC(=O)Nc4ccc(Cl)c(C(=O)O)c4)[nH]c(=O)c23)cc1,23,-5,-23,78*,21,78*,
O=S(=O)(Nc1nc2ccccc2nc1N1CCN(c2ccccc2F)CC1)c1ccc(Cl)cc1,2,-2,-2,71*,0,68*,
SMILES,SR-BI uptake up,CAL PDZ FP-1,SR-BI HDL uptake,ATG4B inh,CAL PDZ FP-2,PLA2 counter,others
C=CCSC1=N/C(=C\c2cc(OCC)c(OC(C)=O)c([N+](=O)[O-])c2)C(=O)S1,31,-1,-31,89*,-2,94*,
Cc1c(Cl)cccc1NS(=O)(=O)c1ccc2c(c1)C1C=CCC1C(c1ccc(C(=O)O)cc1)N2 (configuration not stated),-21,-1,21,101*,5,92*,
O=C(Oc1c(-c2ccccc2)c(=O)n2c3c(cccc13)CC2)c1ccc(Cl)cc1,-5,0,5,62*,-1,67*,
Cc1cccc(CSc2nnc(-c3cccs3)n2Cc2ccco2)c1,6,-2,-6,68*,2,67*,
CCOc1ccc(CCNC(=O)CSc2ncn[nH]2)cc1OCC,32,0,-32,-1,0,.,
O=C(O)COc1ccccc1/C=C1\SC(=S)N(/N=C/c2ccccc2O)C1=O,12,-2,-12,48*,-2,35,ATG4B confirm=68*
Cc1ccc(Cl)cc1N1CCN(S(=O)(=O)c2ccc(-c3ccc(=O)[nH]n3)o2)CC1,7,-2,-7,1,0,.,
COc1cc(C=O)ccc1OCc1ccccc1Br,-14,-1,14,53*,-1,52*,
Cc1nc(NC(C)c2ccccc2)c2c3c(sc2n1)CCC3 (configuration not stated),-1,0,1,46*,-7,36,
CC(C#N)Sc1ccc(S(=O)(=O)N(C)C2CCCCC2)cn1 (configuration not stated),.,-2,-11,1,0,.,
Cc1c(Cc2ccccc2)sc(/N=C/c2ccc3ccccc3c2)c1C(N)=O,-3,-2,3,4,-1,.,
CN(C)S(=O)(=O)c1ccc2[nH]cc(/C=C/c3nc4ccccc4c(=O)n3-c3ccccc3)c2c1,-3,-1,3,42*,.,9,ATG4B confirm=105*
COC(=O)c1cc(S(=O)(=O)N2c3ccccc3CC2C)cn1C (configuration not stated),-5,-3,5,-5,2,.,
Cc1cccc(-n2c(C)cc(/C=C3\C(=N)N4N=C(CC(C)C)SC4=NC3=O)c2C)c1,-3,1,3,12,-1,.,
CCCCOc1ccc(-c2cc(C(=O)NNC(=S)NCC)c3ccccc3n2)cc1,-27,-1,27,47*,.,58*,
Cc1cc(C(=O)Nc2sc3c(c2C#N)CCCC3)no1,9,0,-9,-1,-2,.,
